IMP-1 inh-1: IMP-1 metallo-beta-lactamase inhibitors, primary screen, biochemical, epi-absorbance readout, Pseudomonas aeruginosa enzyme. hit rate 0.45% among 290,000. inhibition, % at 5.6 µM. purified IMP-1, nitrocefin hydrolysis, epi-absorbance fluorescence;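 active means inhibition above the mean plus 3 SD of all compounds in the same screening run, cut at about 4.5% in these data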;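 further: 0% = IMP-1 with DMSO and 100% = DMSO wells lacking enzyme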
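System: purified IMP-1 / Input: IMP-1 dispensed at 0.2 nM / Medium: 50 mM HEPES pH 7.1, 50 µM ZnSO4, 0.05% Brij 35 / Timing: 15 min enzyme–compound preincubation, then 25 min nitrocefin reaction, 25 °C / Technique: plate fluorescence quenching by hydrolysis product, ex 480/em 530 nm / Repeats: singlicate testing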
697 NFkB inh: inhibitors of PMA/ionomycin-induced NF-kB reporter, 697 cells, primary screen, B-cell NF-kB inhibitor project, cell-based, luminescence, uHTS | 697 B-cell NF-kB luciferase reporter, 16 h | inhibition, % at 4 µM | hit rate 0.33% among 330,000 | AID 435022, 2010; in the data active means inhibition above about 35%
aSyn UTR inh: MLPCN primary screen, SNCA 5' untranslated region. alpha-synuclein 5'UTR reporter, inhibitor activity. inhibition, % (tested at 7.5 µM). hit rate 0.82% among 300,000; in the data active means inhibition above about 60%;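 further: H4 neuroglioblastoma cells stably carrying SNCA 5'UTR luciferase fusion; 0% = DMSO wells and 100% = positive control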
Jurkat NFkB inh: inhibitors of induced NF-kB luciferase reporter, primary screen, TCR NF-kB activation inhibitor project, cell-based, luminescence, uHTS; Jurkat, PMA/ionomycin-induced NF-kB luciferase reporter; inhibition, % at 4 µM; hit rate 0.53% among 330,000; in the data active means inhibition above about 50%
Mdm2 MdmX PPI: inhibitors of human Mdm2-MdmX association, primary screen, cell-based, luminescence, split luciferase, SaOS-2, uHTS; Protein Mdm4 (Homo sapiens) + E3 ubiquitin-protein ligase Mdm2 (Homo sapiens), …; SaOS-2 split-luciferase Mdm2/MdmX complementation; inhibition, % at 8 µM; hit rate 3% among 330,000; AID 485346, 2010;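 active means inhibition of at least 50% at 8 µM in the primary screen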
Target sequence (O15151 whole entry, looked up): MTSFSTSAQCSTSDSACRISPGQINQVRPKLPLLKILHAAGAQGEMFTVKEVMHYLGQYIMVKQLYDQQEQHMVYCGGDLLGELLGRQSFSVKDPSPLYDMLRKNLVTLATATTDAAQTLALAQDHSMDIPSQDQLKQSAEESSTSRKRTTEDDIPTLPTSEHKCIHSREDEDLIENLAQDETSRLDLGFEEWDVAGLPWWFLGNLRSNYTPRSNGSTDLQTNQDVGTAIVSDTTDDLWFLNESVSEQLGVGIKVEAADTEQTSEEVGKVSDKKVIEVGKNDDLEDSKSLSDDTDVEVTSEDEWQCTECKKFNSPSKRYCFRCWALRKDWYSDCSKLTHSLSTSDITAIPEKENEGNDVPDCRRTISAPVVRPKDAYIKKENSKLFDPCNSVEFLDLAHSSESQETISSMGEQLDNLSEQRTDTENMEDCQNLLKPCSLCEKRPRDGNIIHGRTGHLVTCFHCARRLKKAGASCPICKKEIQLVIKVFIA
Target sequence (Q00987 whole entry, looked up): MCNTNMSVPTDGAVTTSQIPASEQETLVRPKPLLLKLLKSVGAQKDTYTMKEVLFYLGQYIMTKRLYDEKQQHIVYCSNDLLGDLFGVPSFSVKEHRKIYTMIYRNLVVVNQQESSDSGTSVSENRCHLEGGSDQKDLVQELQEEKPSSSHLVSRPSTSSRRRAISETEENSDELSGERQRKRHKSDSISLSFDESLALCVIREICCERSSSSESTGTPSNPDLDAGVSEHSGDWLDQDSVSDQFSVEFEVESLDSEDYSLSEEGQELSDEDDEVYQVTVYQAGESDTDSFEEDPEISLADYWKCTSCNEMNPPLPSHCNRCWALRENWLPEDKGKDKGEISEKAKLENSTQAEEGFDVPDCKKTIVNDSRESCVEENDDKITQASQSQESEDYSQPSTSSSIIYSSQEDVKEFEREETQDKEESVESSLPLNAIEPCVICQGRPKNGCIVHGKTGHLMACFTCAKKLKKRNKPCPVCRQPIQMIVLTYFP
VIM-2 inh: VIM-2 metallo-beta-lactamase inhibitors, primary screen, biochemical, epi-absorbance readout, Pseudomonas aeruginosa enzyme; purified VIM-2, nitrocefin hydrolysis, epi-absorbance fluorescence; hit rate 0.89% among 290,000; inhibition, % at 5.6 µM;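 active means inhibition above the mean of all tested compounds plus 3 SD, cutoff set per screening run, cut at about 7.5% in these data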;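 further: red hydrolysis product quenches plate fluorescence so inhibitors raise well fluorescence; 0% = enzyme with DMSO and 100% = DMSO without enzyme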
IMP-1 inh-2: IMP-1 metallo-beta-lactamase inhibitors, confirmation, selectivity assay for selective VIM-2 inhibitor project, biochemical, epi-absorbance readout, triplicate; inhibition, % at 5.6 µM; shares compounds with VIM-2 inh; purified IMP-1, nitrocefin hydrolysis, epi-absorbance fluorescence; 1,300 tested, under 10 active; call rule not given here;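 further: 0% = enzyme with vehicle and 100% = vehicle without enzyme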
VIM-2 FRET inh: VIM-2 inhibitors in FRET format, confirmation, artefact control for selective VIM-2 inhibitor project, biochemical, epi-absorbance artifact exclusion; shares compounds with VIM-2 inh; purified VIM-2, CCF2 FRET substrate hydrolysis; inhibition, % at 5.6 µM; hit rate 23% among 1,300; AID 1857, 2009;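 active means inhibition above the mean of all tested compounds plus 3 SD, cut at about 19% in these data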;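 further: 0% = VIM-2 plus DMSO and 100% = no enzyme wells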
TEM-1 inh: TEM-1 serine beta-lactamase inhibitors, counter-screen for VIM-2 inhibitor project, biochemical, epi-absorbance, HTS; shares compounds with VIM-2 inh; Purified TEM-1, nitrocefin hydrolysis, epi-absorbance fluorescence; inhibition, % at 5.6 µM; hit rate 3% among 1,300;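 active means inhibition above that campaign's mean inhibition plus 3 SD, cut at about 0.46% in these data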;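 further: 0% = TEM-1 with DMSO and 100% = TEM-1 with 100 µM potassium clavulanate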
VIM-2 inh conf: VIM-2 metallo-beta-lactamase inhibitors, confirmation, biochemical, epi-absorbance, hits shared with IMP-1 screen; purified VIM-2, nitrocefin hydrolysis; hit rate 96% among 1,300; shares compounds with VIM-2 inh; inhibition, % at 5.6 µM;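 active means inhibition of the VIM-2 beta-lactamase enzyme above about 11% from the earlier first-round screen, limit read from the data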;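 further: 0% = VIM-2 with DMSO and 100% = buffer wells without enzyme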
The depositor's hits bear a star; nt = not tested or not shown. Hits are enriched below; roughly 4.7% of the tested compounds scored in any of these assays.

SMILES	IMP-1 inh-1	697 NFkB inh	aSyn UTR inh	Jurkat NFkB inh	Mdm2 MdmX PPI	VIM-2 inh	IMP-1 inh-2	VIM-2 FRET inh	TEM-1 inh	VIM-2 inh conf
O=C(Cc1ccc(NC2=NC3CS(=O)(=O)CC3S2)cc1)NCc1ccc(Cl)cc1 (stereo unspecified)	-3	0	9	6	4	-3	nt	nt	nt	nt
CCOC(=O)c1ccccc1NC(=O)COC(=O)C1CCN(S(=O)(=O)c2ccccc2C(=O)OC)CC1	nt	-6	10	8	15	nt	nt	nt	nt	nt
O=C(N/N=C/c1ccc(-n2ccnc2)cc1)c1cccs1	0	-4	-78	-13	7	77*	-3	-11	-6	84*
O=C(Cc1ccsc1)NCC(=O)Nc1ccc(F)c(F)c1	-4	-2	4	1	12	-2	nt	nt	nt	nt
CCSc1ccc2nnc(-c3cccs3)n2n1	-2	0	34	-4	31	17*	-3	-3	-8	28*
CN(CCO)c1ccc(-c2n[nH]c(=O)c3ccccc23)cc1[N+](=O)[O-]	-4	7	11	-2	1	16*	-3	-3	-6	27*
CNc1cc(C)c(C#N)c2nc3ccccc3n12	-5	-10	12	3	-10	24*	-3	2	-7	35*
CSc1ccccc1OCc1cc(C(=O)N2CCc3[nH]cnc3C2c2ccccn2)no1 (stereo unspecified)	-5	7	-4	-6	5	-4	nt	nt	nt	nt
COc1ccc(C)cc1Nc1cc(C)nc2nc(C)nn12	-4	-4	-7	46	36	26*	-2	-1	-6	40*
CC(C)(C)C(=O)Nc1nnc(SCC(=O)NCc2cccs2)s1	-2	24	-1	-1	11	56*	-3	79*	-6	61*
CCCc1cc2c(=O)c(-c3ccc4c(c3)OCCO4)coc2cc1OC(=O)c1ccco1	-3	-186	-287	-89	-205	-2	nt	nt	nt	nt
Cc1ccc(C)c(CSc2ccc3nnc(-c4ccccn4)n3n2)c1	-3	-53	10	7	11	14*	-3	-3	-8	25*
COc1ccc2c(c1OC)c(=O)n1c3ccc(OC(C)C(=O)NCCN4CCOCC4)cc3c3ccnc2c31 (stereo unspecified)	0	30	-65	18	29	18*	-1	-5	-9	26*
O=C(NCc1ccccc1)C(=O)Nc1cccc(C(=O)O)c1	-1	-10	74*	27	-24	-3	nt	nt	nt	nt
NS(=O)(=O)c1ccc(CNC(=O)c2cc(-c3cccnc3)nc3ccc(Cl)cc23)cc1	0	-3	-3	-4	16	-2	nt	nt	nt	nt
Cc1c(OCC(=O)N2CCC(C(N)=O)CC2)ccc2c1oc(=O)c1ccccc12	-4	19	1	-4	-14	23*	-4	-1	-12	31*
Cc1cc(=O)oc2c3c(cc(OCC(=O)N4CCC[C@H]4C(=O)O)c12)OC(C)(C)CC3	-2	10	16	7	27	26*	-3	46*	-3	29*
CCCCc1cc(=O)oc2c3c(cc(OCC(=O)N4CCC[C@H]4C(=O)O)c12)OC(C)(C)CC3	-5	9	-1	-3	8	16*	-3	36*	-6	20*
O=c1cnn(Cc2ccc(F)cc2)c2ccccc12	-1	12	7	3	4	-1	nt	nt	nt	nt
C=C(C(=O)O)C(CCCCCC)C(=O)O (stereo unspecified)	14*	25	25	8	7	4	nt	nt	nt	nt
CCN1CCN(C(=O)Cn2nc(-c3ccc(Cl)cc3)ccc2=O)CC1	-3	16	17	-5	0	23*	-4	-3	-6	27*
CSc1nc2sc3c(c2c(=S)[nH]1)CC(C)(C)OC3	-2	-7	3	-29	20	15*	-3	21*	-7	19*
CCOC(=O)c1[nH]c2ccc(Cl)cc2c1-c1ccccc1	-3	-4	13	4	-14	-4	nt	nt	nt	nt
O=C(/C=C/c1cccc(Cl)c1)Nc1ncccn1	-4	-4	-76	-6	-46	-3	nt	nt	nt	nt
CCOC(=O)[C@H]1[C@H]2COc3ccc(OC)cc3[C@H]2N2C(=O)CNC(=O)[C@@]12C	nt	-4	nt	9	-2	nt	nt	nt	nt	nt
SMILES	IMP-1 inh-1	697 NFkB inh	aSyn UTR inh	Jurkat NFkB inh	Mdm2 MdmX PPI	VIM-2 inh	IMP-1 inh-2	VIM-2 FRET inh	TEM-1 inh	VIM-2 inh conf
COC(=O)c1ccccc1NC(=S)NC(=O)c1ccc(C)cc1	-1	13	-23	-4	13	0	nt	nt	nt	nt
CCN(CC)S(=O)(=O)c1ccc2[nH]c(=O)cc(C(=O)NCC3CCCO3)c2c1 (stereo unspecified)	nt	-5	3	4	6	nt	nt	nt	nt	nt
CCc1cc2c(CN3CCN(CCO)CC3)cc(=O)oc2cc1O	-3	15	9	1	16	18*	-3	-19	-7	25*
CCCc1cc(=O)oc2c(C)c(OCC(=O)N3CCC[C@@H]3C(=O)O)ccc12	-4	10	4	-1	7	23*	-2	41*	-5	24*
O=C1c2cccc3cccc(c23)C(=O)N1CC1CCN(CC(O)COCc2ccc3c(c2)OCO3)CC1 (stereo unspecified)	-1	-12	-32	15	25	16*	-3	-5	-6	24*
Cc1ccc(NC(=O)CNCc2ccc(Cl)cc2Cl)cc1S(=O)(=O)N(C)C	0	0	2	-4	0	1	nt	nt	nt	nt
Oc1ccccc1-c1n[nH]c(=S)n1Cc1ccccc1	-3	5	11	22	2	13*	-4	26*	-9	15*
COc1cc(Oc2nc(C(F)(F)F)nc3ccccc23)ccc1C=O	-1	-9	1	9	2	14*	-3	-4	-5	24*
Cc1ccc(C(=O)NNC(=O)c2ccc(NC(=O)C(C)(C)C)cc2)cc1	-4	2	-20	-2	3	-3	nt	nt	nt	nt

Screening data (PubChem)
